In ChEMBL document CHEMBL1772999, “Synthesis and biological evaluation of 2,4,5-substituted pyrimidines as a new class of tubulin polymerization inhibitors” (J Med Chem, 2011):
The source made the active and inactive calls. The rule behind the calls is not given here.

Legend:
NCI-H460 = test: Antiproliferative activity against human NCI-H460 cells after 72 hrs by sulforhodamine B assay; assay type: functional, cell-based; conditions: NCI-H460, 72 h
In short: (§1)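 SRB survival assay: cells seeded in 96-well plates, exposed to a range of compound concentrations for 72 h, fixed with 10% TCA 1 h at 4 °C, stained with 0.4% (w/v) SRB 20 min at room temperature, washed with 1% acetic acid, dye solubilized in 10 mM Tris, absorbance at 510 nm.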

Tubulin = Tubulin (Sus scrofa, UniProt P02554+P02550); test: Inhibition of pig brain tubulin polymerization by spectrophotometry
In short: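 Pig brain microtubule protein from three assembly/disassembly cycles, tubulin purified by phosphocellulose chromatography. Polymerization in PEM buffer (100 mM PIPES, 1 mM EGTA, 1 mM MgCl2) with 1 mM GTP and 5% glycerol at 37 °C, followed by light scattering at 340 nm.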

A-431 = test: Antiproliferative activity against human A431 cells after 72 hrs by sulforhodamine B assay; assay type: functional, cell-based; conditions: A-431, 72 h; in short: as §1
SK-OV-3 = test: Antiproliferative activity against human SKOV3 cells after 72 hrs by sulforhodamine B assay; assay type: functional, cell-based; conditions: SK-OV-3, 72 h; in short: as §1
Bel-7402 = test: Antiproliferative activity against human Bel7402 cells after 72 hrs by sulforhodamine B assay; assay type: functional, cell-based; conditions: Bel-7402, 72 h; in short: as §1
A549 = test: Antiproliferative activity against human A549 cells after 72 hrs by sulforhodamine B assay; assay type: functional, cell-based; conditions: A549, 72 h; in short: as §1
HT-29 = test: Antiproliferative activity against human HT-29 cells after 72 hrs by sulforhodamine B assay; assay type: functional, cell-based; conditions: HT-29, 72 h; in short: as §1
KB = test: Cell cycle arrest in human KB cells assessed as accumulation of cells at G2/M phase after 24 hrs by propidium iodide-based FACScan; assay type: functional
In short: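 Subconfluent KB cells exposed to a range of concentrations for 24 h. Adherent plus detached cells collected by trypsinization, fixed overnight in 70% ethanol, stained 30 min at 37 °C with propidium iodide 50 μg/mL plus DNase-free RNase A 50 μg/mL. 10000 cells per group analyzed by flow cytometry.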

Tubulin (Sus scrofa) = Tubulin (Sus scrofa) (UniProt P02554+P02550); test: Displacement of colchicine from pig brain tubulin at 25 uM after 60 mins by fluorescence assay
Tubulin (Sus scrofa), sequence (P02550 whole entry, looked up): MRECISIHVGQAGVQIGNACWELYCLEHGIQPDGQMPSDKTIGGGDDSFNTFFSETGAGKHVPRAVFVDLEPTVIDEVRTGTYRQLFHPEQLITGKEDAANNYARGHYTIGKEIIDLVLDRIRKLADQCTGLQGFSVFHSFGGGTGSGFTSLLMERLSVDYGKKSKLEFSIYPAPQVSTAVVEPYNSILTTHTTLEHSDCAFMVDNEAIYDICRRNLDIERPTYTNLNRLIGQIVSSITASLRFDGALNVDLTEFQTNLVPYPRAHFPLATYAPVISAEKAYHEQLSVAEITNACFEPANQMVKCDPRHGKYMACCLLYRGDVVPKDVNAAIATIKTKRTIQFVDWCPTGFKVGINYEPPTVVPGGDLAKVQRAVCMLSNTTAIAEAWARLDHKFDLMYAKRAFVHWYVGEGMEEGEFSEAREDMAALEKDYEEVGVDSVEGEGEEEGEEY
Tubulin (Sus scrofa), sequence (P02554 whole entry, looked up): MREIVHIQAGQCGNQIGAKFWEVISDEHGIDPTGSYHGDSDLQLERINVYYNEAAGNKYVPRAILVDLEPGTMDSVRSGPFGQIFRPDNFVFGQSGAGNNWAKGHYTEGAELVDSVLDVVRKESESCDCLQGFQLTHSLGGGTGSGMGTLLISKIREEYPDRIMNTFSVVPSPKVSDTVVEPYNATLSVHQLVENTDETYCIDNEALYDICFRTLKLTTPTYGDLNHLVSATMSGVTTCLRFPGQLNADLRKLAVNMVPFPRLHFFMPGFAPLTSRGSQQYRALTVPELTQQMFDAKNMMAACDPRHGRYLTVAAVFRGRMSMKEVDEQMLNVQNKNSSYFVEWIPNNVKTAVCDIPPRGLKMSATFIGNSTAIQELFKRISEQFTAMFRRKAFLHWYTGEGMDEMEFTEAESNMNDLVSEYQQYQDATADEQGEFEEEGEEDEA
In short: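 Tubulin (3 μM) preincubated with colchicine (3 μM) 30 min at 37 °C, then compound added (0–25 μM). Fluorescence spectra (excitation 365 nm, emission 435 nm) recorded after 60 min at 37 °C, buffer blank subtracted.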

Compound | IC50 (NCI-H460) [nM] | IC50 (Tubulin) [nM] | IC50 (A-431) [nM] | IC50 (SK-OV-3) [nM] | IC50 (Bel-7402) [nM] | IC50 (A549) [nM] | IC50 (HT-29) [nM] | EC50 (KB) [nM] | Activity (Tubulin (Sus scrofa))
COc1cc2c(c(OC)c1OC)-c1ccc(OC)c(=O)cc1[C@@H](NC(C)=O)CC2 [COLCHICINE] | 50.6 |  | 53.2 | 71.2 | 40 | 37 | 21.9 | 10 | 
CN1CCN(Cc2ccc(-c3cnc(N)nc3-c3ccccc3O)cc2)CC1 |  | > 50000 |  |  | > 10000 |  |  |  | 
Nc1ncc(-c2ccc(CN3CCCCC3)cc2)c(-c2ccccc2O)n1 |  | > 50000 |  |  | > 10000 |  |  |  | 
CC(=O)O[C@H]1C(=O)[C@@]2(C)[C@H]([C@H](OC(=O)c3ccccc3)[C@]3(O)C[C@H](OC(=O)[C@H](O)[C@@H](NC(=O)c4ccccc4)c4ccccc4)C(C)=C1C3(C)C)[C@]1(OC(C)=O)CO[C@@H]1C[C@@H]2O [PACLITAXEL] | 14.6 |  | 9.2 | 14.5 |  |  | 6.1 | 2 | 
CN(C)Cc1ccc(-c2cnc(N)nc2-c2ccccc2O)cc1 |  | > 50000 |  |  | > 10000 |  |  |  | 
Nc1ncc(-c2ccc3[nH]ccc3c2)c(-c2ccccc2O)n1 |  | > 50000 |  |  | > 10000 |  |  |  | 
CCN(C)c1ccc(-c2cnc(N)nc2-c2ccccc2O)cc1 |  | 2350 |  |  |  |  |  |  | 
Nc1ncc(-c2ccc(CN3CCOCC3)cc2)c(-c2ccccc2O)n1 |  | > 50000 |  |  | > 10000 |  |  |  | 
CCn1ccc2cc(-c3cnc(N)nc3-c3ccc(OC)c(OC)c3O)ccc21 |  | > 50000 |  |  | > 10000 |  |  |  | 
CCn1ccc2cc(-c3cnc(N)nc3-c3ccc(OC)cc3O)ccc21 |  | > 50000 |  |  | > 10000 |  |  |  | 
Nc1ncc(-c2ccc(N3CCOCC3)cc2)c(-c2ccccc2O)n1 |  | > 50000 |  |  | > 10000 |  |  |  | 
CCC1=C[C@@H]2CN(C1)Cc1c([nH]c3ccccc13)[C@@](C(=O)OC)(c1cc3c(cc1OC)N(C)[C@H]1[C@@](O)(C(=O)OC)[C@H](OC(C)=O)[C@]4(CC)C=CCN5CC[C@]31[C@@H]54)C2 [VINORELBINE] | 43.7 |  | 60 | 26.7 |  | 64.6 | 11.9 | 6 | inactive
Nc1ncc(-c2ccc(N3CCCC3)cc2)c(-c2ccccc2O)n1 |  | > 50000 |  |  | > 10000 |  |  |  | 
CCn1ccc2cc(-c3cnc(N)nc3-c3cc(OC)ccc3O)ccc21 |  | > 50000 |  |  | > 10000 |  |  |  | 
CN1CCN(c2ccc(-c3cnc(N)nc3-c3ccccc3O)cc2)CC1 |  | > 50000 |  |  | > 10000 |  |  |  | 
CCn1ccc2ccc(-c3cnc(N)nc3-c3ccccc3O)cc21 |  | > 50000 |  |  | > 10000 |  |  |  | 
Nc1ncc(-c2ccc(N3CCCCC3)cc2)c(-c2ccccc2O)n1 |  | > 50000 |  |  | > 10000 |  |  |  | 

Second part, the compound after the results:

IC50 (NCI-H460) [nM] | IC50 (Tubulin) [nM] | IC50 (A-431) [nM] | IC50 (SK-OV-3) [nM] | IC50 (Bel-7402) [nM] | IC50 (A549) [nM] | IC50 (HT-29) [nM] | EC50 (KB) [nM] | Activity (Tubulin (Sus scrofa)) | Compound
20.5 | 920 | 21.7 | 69.2 | 50 | 48.2 | 30.8 |  |  | Cn1ccc2cc(-c3cnc(N)nc3-c3ccccc3O)ccc21
 | > 50000 |  |  | > 10000 |  |  |  |  | CCn1ccc2cc(-c3cnc(N)nc3-c3cc(OC)c(OC)cc3O)ccc21
19 | 790 | 20.3 | 32 | 16 | 62 | 28.2 | 20 | Active | CCn1ccc2cc(-c3cnc(N)nc3-c3ccccc3O)ccc21
 | > 50000 |  |  | 1000 |  |  |  |  | CCn1ccc2cc(-c3cnc(N)nc3-c3ccccc3O)cnc21
57 | 5570 | 76.6 | 171 | 100 | 241 | 95.4 |  |  | CCN(CC)c1ccc(-c2cnc(N)nc2-c2ccccc2O)cc1
485 | 5000 | 760 | 760 | 80 | 1310 | 918 |  |  | CC(C)n1ccc2cc(-c3cnc(N)nc3-c3ccccc3O)ccc21
 | > 50000 |  |  | 1000 |  |  |  |  | CCn1ccc2c(-c3cnc(N)nc3-c3ccccc3O)cccc21
25.8 | 800 | 45.4 | 56.1 | 10 | 70.4 | 41.8 |  |  | CCn1ccc2cc(-c3cnc(N)nc3-c3cc(F)ccc3O)ccc21
